Experimental data reported in ChEMBL document CHEMBL1649212, “AI-2/LuxS is involved in increased biofilm formation by Streptococcus intermedius in the presence of antibiotics” (2009).
Calls of active or inactive are those of the source. The calls are words filed in the database; no cut-off is given here.

How the values were obtained:
[1] = test system: Streptococcus intermedius; assay: Antimicrobial activity against Streptococcus intermedius NCTC 11324 planktonic cells assessed as bacterial count at 0.35 ug/ml (Rvb =756.9 +/- 62.98 10^8 CFU/ml); assay type: functional
[2] = test system: Streptococcus intermedius; assay: Antimicrobial activity against Streptococcus intermedius NCTC 11324 biofilm assessed as biofilm bacterial count at 0.20 ug/ml (Rvb =402.9 +/- 26.88 10^5 CFU/ml); assay type: functional
[3] = test system: Streptococcus intermedius; assay: Antimicrobial activity against Streptococcus intermedius SI006 biofilm harboring luxS mutant gene assessed as biofilm bacterial count at 0.20 ug/ml (Rvb =310.8 +/- 17.10 10^5 CFU/ml); assay type: functional
[4] = test system: Streptococcus intermedius; assay: Antimicrobial activity against Streptococcus intermedius SI006 biofilm harboring luxS mutant gene assessed as biofilm bacterial count at 0.15 ug/ml (Rvb =310.8 +/- 17.10 10^5 CFU/ml); assay type: functional
[5] = test system: Streptococcus intermedius; assay: Antimicrobial activity against Streptococcus intermedius SI006 planktonic cells harboring luxS mutant gene assessed as bacterial count at 0.35 ug/ml (Rvb =708.1 +/- 47.64 10^8 CFU/ml); assay type: functional
[6] = test system: Streptococcus intermedius; assay: Antimicrobial activity against Streptococcus intermedius SI006 planktonic cells harboring luxS mutant gene assessed as bacterial count at 0.30 ug/ml (Rvb =708.1 +/- 47.64 10^8 CFU/ml); assay type: functional
[7] = test system: Streptococcus intermedius; assay: Antimicrobial activity against Streptococcus intermedius SI006 biofilm harboring luxS mutant gene assessed as biofilm bacterial count at 0.10 ug/ml (Rvb =310.8 +/- 17.10 10^5 CFU/ml); assay type: functional
[8] = test system: Streptococcus intermedius; assay: Antimicrobial activity against Streptococcus intermedius NCTC 11324 assessed as growth inhibition at 0.5 ug/ml; assay type: functional
Method in brief: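 Broth microdilution MIC in ultra-low-binding 96-well plates, inoculum ≈4 × 10^5. Growth was read at 595 nm, and the MIC was taken as the lowest antibiotic concentration inhibiting growth.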

[9] = test system: Streptococcus intermedius; assay: Antimicrobial activity against Streptococcus intermedius SI006 planktonic cells harboring luxS mutant gene assessed as bacterial count at 0.25 ug/ml (Rvb =708.1 +/- 47.64 10^8 CFU/ml); assay type: functional
[10] = test system: Streptococcus intermedius; assay: Antimicrobial activity against Streptococcus intermedius NCTC 11324 biofilm assessed as biofilm bacterial count at 0.10 ug/ml (Rvb =402.9 +/- 26.88 10^5 CFU/ml); assay type: functional
[11] = test system: Streptococcus intermedius; assay: Antimicrobial activity against Streptococcus intermedius NCTC 11324 planktonic cells assessed as bacterial count at 0.25 ug/ml (Rvb =756.9 +/- 62.98 10^8 CFU/ml); assay type: functional
Method in brief: (§1)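 Planktonic wild-type cells were inoculated at ≈4 × 10^5 CFU/ml in TSB in ultra-low-binding plates. Media were without or with ampicillin (0.02 to 0.14 μg/ml), ciprofloxacin (0.10 to 0.35 μg/ml) or tetracycline (0.03 to 0.20 μg/ml). After 12 h at 37°C in 5% CO2 aerobic air, CFU were counted, run in parallel with the BacTiter-Glo ATP assay. Experiments were done three times in two parallels.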

[12] = test system: Streptococcus intermedius; assay: Antimicrobial activity against Streptococcus intermedius NCTC 11324 planktonic cells assessed as bacterial count at 0.20 ug/ml (Rvb =756.9 +/- 62.98 10^8 CFU/ml); assay type: functional; method in brief: as §1
[13] = test system: Streptococcus intermedius; assay: Antimicrobial activity against Streptococcus intermedius SI006 planktonic cells harboring luxS mutant gene assessed as bacterial count at 0.30 ug/ml in presence of 0.8 nM autoinducer 4,5-dihydroxy-2,3-pentanedione (Rvb =768.6 +/- 46.24 10^8 CFU/ml); assay type: functional
[14] = test system: Streptococcus intermedius; assay: Antimicrobial activity against Streptococcus intermedius NCTC 11324 biofilm assessed as biofilm bacterial count at 0.15 ug/ml (Rvb =402.9 +/- 26.88 10^5 CFU/ml); assay type: functional
[15] = test system: Streptococcus intermedius; assay: Antimicrobial activity against Streptococcus intermedius SI006 planktonic cells harboring luxS mutant gene assessed as bacterial count at 0.25 ug/ml in presence of 0.8 nM autoinducer 4,5-dihydroxy-2,3-pentanedione (Rvb =768.6 +/- 46.24 10^8 CFU/ml); assay type: functional
[16] = test system: Streptococcus intermedius; assay: Antimicrobial activity against Streptococcus intermedius NCTC 11324 assessed as biofilm formation at 0.10 to 0.25 ug/ml; assay type: functional, organism-based
Method in brief: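 Wild-type NCTC 11324 was grown overnight in TSB and inoculated into TSB with ampicillin (0.02 to 0.10 μg/ml), ciprofloxacin (0.10 to 0.28 μg/ml) or tetracycline (0.05 to 0.30 μg/ml), added at time zero. Wells held plastic coverslips and were incubated 12 h at 37°C in 5% CO2 aerobic air. Biofilm was measured as described previously. Experiments were done three times in three parallels.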

[17] = test system: Streptococcus intermedius; assay: Antimicrobial activity against Streptococcus intermedius SI006 biofilm harboring luxS mutant gene assessed as biofilm bacterial count at 0.20 ug/ml in presence of 0.8 nM autoinducer 4,5-dihydroxy-2,3-pentanedione (Rvb =413.7 +/- 24.47 10^5 CFU/ml); assay type: functional
[18] = test system: Streptococcus intermedius; assay: Antimicrobial activity against Streptococcus intermedius NCTC 11324 planktonic cells assessed as bacterial count at 0.30 ug/ml (Rvb =756.9 +/- 62.98 10^8 CFU/ml); assay type: functional; method in brief: as §1
[19] = test system: Streptococcus intermedius; assay: Antimicrobial activity against Streptococcus intermedius SI006 planktonic cells harboring luxS mutant gene assessed as bacterial count at 0.20 ug/ml in presence of 0.8 nM autoinducer 4,5-dihydroxy-2,3-pentanedione (Rvb =768.6 +/- 46.24 10^8 CFU/ml); assay type: functional
[20] = test system: Streptococcus intermedius; assay: Antimicrobial activity against Streptococcus intermedius SI006 biofilm harboring luxS mutant gene assessed as biofilm bacterial count at 0.10 ug/ml in presence of 0.8 nM autoinducer 4,5-dihydroxy-2,3-pentanedione (Rvb =413.7 +/- 24.47 10^5 CFU/ml); assay type: functional
[21] = test system: Streptococcus intermedius; assay: Antimicrobial activity against Streptococcus intermedius SI006 planktonic cells harboring luxS mutant gene assessed as bacterial count at 0.35 ug/ml in presence of 0.8 nM autoinducer 4,5-dihydroxy-2,3-pentanedione (Rvb =768.6 +/- 46.24 10^8 CFU/ml); assay type: functional

Compound: O=C(O)c1cn(C2CC2)c2cc(N3CCNCC3)c(F)cc2c1=O [CIPROFLOXACIN]
- CFU [1]: 2.6 ×10⁸ /ml
- CFU [2]: 577.2 ×10⁵ /ml
- CFU [3]: 131 ×10⁵ /ml
- CFU [4]: 333 ×10⁵ /ml
- CFU [5]: 0.4 ×10⁸ /ml
- CFU [6]: 0.74 ×10⁸ /ml
- CFU [7]: 324.1 ×10⁵ /ml
- Activity [8]: 0.5 µg/mL
- CFU [9]: 1.16 ×10⁸ /ml
- CFU [10]: 768.1 ×10⁵ /ml
- CFU [11]: 5.14 ×10⁸ /ml
- CFU [12]: 5.87 ×10⁸ /ml
- CFU [13]: 3.1 ×10⁸ /ml
- CFU [14]: 663.8 ×10⁵ /ml
- CFU [15]: 4.72 ×10⁸ /ml
- Activity [16]: inactive
- CFU [17]: 519.5 ×10⁵ /ml
- CFU [18]: 3.12 ×10⁸ /ml
- CFU [19]: 5.3 ×10⁸ /ml
- CFU [20]: 814.7 ×10⁵ /ml
- CFU [21]: 2.3 ×10⁸ /ml
